Published values from different studies.
Protocols differ between the studies behind these lines.
OfChi-h: Chitinase (OfChi-h, Ostrinia furnacalis, UniProt Q4AE59)
HDAC7: Histone deacetylase 7 (HDAC7, Homo sapiens, UniProt Q8WUI4)
WDR5: WD repeat-containing protein 5 (WDR5, Homo sapiens, UniProt P61964)

C=CC(=O)N1CCC(COCC(=O)N2CCN(c3nc(-c4cnc(N)nc4C(F)F)nc(N4CCOC[C@@H]4C)n3)CC2)CC1
remaining binding (Epithelial discoidin domain-containing receptor 1 (DDR1, Homo sapiens, UniProt Q08345); binding, competition with immobilised ligand; 1 µM): 99%

CN(C)c1nc(NCc2cccc(C(F)(F)F)c2)c(/N=N/c2ccc(Cl)cc2)c(N(C)C)n1
inhibition (OfChi-h; enzyme activity, inhibitor, fluorescence; 1 µM): 91.9%

Cc1cc([C@@H](C)Nc2ccccc2C(=O)O)c2nc(N3CCC(F)(F)CC3)c(C#N)c(=O)n2c1
remaining binding (Protein kinase C epsilon type (PRKCE, Homo sapiens, UniProt Q02156); binding, competition with immobilised ligand; 10 µM): 100%

CN(C)c1nc(NCc2cccc(F)c2)c(/N=N/c2ccc(Cl)cc2)c(N(C)C)n1
inhibition (OfChi-h; enzyme activity, inhibitor, fluorescence; 1 µM): 82.7%

CNc1ncc2c(/C=C/C(=O)N3CCC(OC)CC3)nn(Cc3cccc(C(F)(F)F)c3)c2n1
remaining activity (Bone morphogenetic protein receptor type-1A (BMPR1A, Homo sapiens, UniProt P36894); enzyme activity, inhibitor, radiometric; 1 µM): 93%

CC(C)OC(=O)CNc1cccc(CN(Cc2ccc(-n3cccn3)cc2)S(=O)(=O)c2cccnc2)n1
inhibition (Beta-2 adrenergic receptor (ADRB2, Homo sapiens, UniProt P07550); ligand displacement, radioligand; 10 µM): 2%

COc1cc(-c2cncc3c2CN(C)Cc2cc(N4CCNCC4)ccc2-3)cc(OC)c1OC
remaining activity (Serine/threonine-protein kinase 35 (STK35, Homo sapiens, UniProt Q8TDR2); enzyme activity, inhibitor; 1 µM): 111%

O=C(NO)c1cncc(OS(=O)(=O)Oc2ccc3ccccc3c2)c1
inhibition (HDAC7; enzyme activity, inhibitor, fluorescence; 10 µM): 46%

C[C@@H]1CN(c2ccc(-c3cc(C(=O)NCCOCCOCCOCCOCCNC(=O)/C=C/c4[nH]cc(C(=O)N[C@@H](CC(N)=O)c5ccc(F)c(Cl)c5)c4-c4ccc(Cl)cc4F)ccc3F)cc2NC(=O)c2c[nH]c(=O)cc2C(F)(F)F)C[C@H](C)N1C
ΔTm (WDR5; thermal stability, DSF; 5.5 µM): 10.6 °C

O=C(/C=C/c1cccc(OS(=O)(=O)Oc2ccc(C(F)(F)F)cc2)c1)NO
inhibition (HDAC7; enzyme activity, inhibitor, fluorescence; 10 µM): 30%

C[C@@H]1CN(c2ccc(-c3cc(C(=O)NCCOCCOCCOCCOCCOCCOCCOCCOCCOCCNC(=O)/C=C/c4[nH]cc(C(=O)N[C@@H](CC(N)=O)c5ccc(F)c(Cl)c5)c4-c4ccc(Cl)cc4F)ccc3F)cc2NC(=O)c2c[nH]c(=O)cc2C(F)(F)F)C[C@H](C)N1C
ΔTm (WDR5; thermal stability, DSF; 5.5 µM): 8.9 °C

O=C(Cn1cc(C=CC(=O)c2ccc(F)cc2)nn1)Nc1nc(-c2ccccc2)cs1
inhibition (72 kDa type IV collagenase (MMP2, Homo sapiens, UniProt P08253); enzyme activity, inhibitor; 0.5 µM): 40.6%
